Experimental data as given in ChEMBL document CHEMBL4118063, “Design, synthesis and evaluation of aromatic heterocyclic derivatives as potent antifungal agents” (Eur J Med Chem, 2017).
≈ marks a conversion by molar mass, not a printed value.

How the values were obtained:
[1] = target: T1, Lanosterol 14-alpha demethylase (Candida albicans (strain SC5314 / ATCC MYA-2876) (Yeast), UniProt P10613); experiment: Inhibition of CYP51 in Candida albicans ATCC SC5314 assessed as obtusifoliol content at 8 ug/ml by GS-MS analysis relative to total sterols (reference value: 0.6%); parameters: scale not given: the % may be the effect or the level left; settings: at 8 µg/mL
T1 sequence (P10613 whole entry): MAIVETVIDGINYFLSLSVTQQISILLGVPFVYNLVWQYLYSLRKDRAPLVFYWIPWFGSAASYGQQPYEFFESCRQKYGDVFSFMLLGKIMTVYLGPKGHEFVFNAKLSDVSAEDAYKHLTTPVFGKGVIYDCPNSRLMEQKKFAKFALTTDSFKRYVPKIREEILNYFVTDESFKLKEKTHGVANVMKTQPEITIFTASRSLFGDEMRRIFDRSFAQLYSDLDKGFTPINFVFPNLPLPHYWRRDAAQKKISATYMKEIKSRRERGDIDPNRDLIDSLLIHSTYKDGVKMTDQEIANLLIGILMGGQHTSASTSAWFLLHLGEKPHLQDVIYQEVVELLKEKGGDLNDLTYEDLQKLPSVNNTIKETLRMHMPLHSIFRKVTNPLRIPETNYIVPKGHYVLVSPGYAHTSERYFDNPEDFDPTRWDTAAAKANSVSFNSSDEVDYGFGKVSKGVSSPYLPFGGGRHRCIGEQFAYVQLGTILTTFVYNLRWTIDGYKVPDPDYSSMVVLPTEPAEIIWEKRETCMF

[2] = target: T1, Lanosterol 14-alpha demethylase; experiment: Inhibition of CYP51 in Candida albicans ATCC SC5314 assessed as ergosterol content at 8 ug/ml by GS-MS analysis relative to total sterols (reference value: 98.7%); parameters: scale not given: the % may be the effect or the level left; settings: at 8 µg/mL
[3] = system: Aspergillus fumigatus; experiment: Antifungal activity against Aspergillus fumigatus GIM 3.524 by broth microdilution method; assay type: functional
In short: (§1)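 Serial twofold-style dilution in growth medium per NCCLS broth microdilution guidelines. Compounds dissolved in DMSO before dilution. Fluconazole and itraconazole served as positive controls. MIC was read as the lowest concentration that prevents visible fungal growth.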

[4] = target: T1, Lanosterol 14-alpha demethylase; experiment: Inhibition of CYP51 in Candida albicans ATCC SC5314 assessed as eburicol content at 0.5 ug/ml by GS-MS analysis relative to total sterols (reference value: 0.4%); parameters: scale not given: the % may be the effect or the level left; settings: at 0.5 µg/mL
[5] = target: T1, Lanosterol 14-alpha demethylase; experiment: Inhibition of CYP51 in Candida albicans ATCC SC5314 assessed as obtusifoliol content at 0.125 ug/ml by GS-MS analysis relative to total sterols (reference value: 0.6%); parameters: scale not given: the % may be the effect or the level left
[6] = target: T1, Lanosterol 14-alpha demethylase; experiment: Inhibition of CYP51 in Candida albicans ATCC SC5314 assessed as ergosterol content at 0.03125 ug/ml by GS-MS analysis relative to total sterols (reference value: 98.7%); parameters: scale not given: the % may be the effect or the level left
[7] = system: Candida tropicalis; experiment: Antifungal activity against Candida tropicalis cgmcc 2.3739 by broth microdilution method; assay type: functional; in short: as §1
[8] = target: T1, Lanosterol 14-alpha demethylase; experiment: Inhibition of CYP51 in Candida albicans ATCC SC5314 assessed as obtusifoliol content at 2 ug/ml by GS-MS analysis relative to total sterols (reference value: 0.6%); parameters: scale not given: the % may be the effect or the level left; settings: at 2 µg/mL
[9] = system: Candida albicans; experiment: Antifungal activity against Candida albicans CPCC 400523 by broth microdilution method; assay type: functional; in short: as §1
[10] = target: T1, Lanosterol 14-alpha demethylase; experiment: Inhibition of CYP51 in Candida albicans ATCC SC5314 assessed as eburicol content at 0.03125 ug/ml by GS-MS analysis relative to total sterols (reference value: 0.4%); parameters: scale not given: the % may be the effect or the level left
[11] = target: T1, Lanosterol 14-alpha demethylase; experiment: Inhibition of CYP51 in Candida albicans ATCC SC5314 assessed as obtusifoliol content at 0.5 ug/ml by GS-MS analysis relative to total sterols (reference value: 0.6%); parameters: scale not given: the % may be the effect or the level left; settings: at 0.5 µg/mL
[12] = target: T1, Lanosterol 14-alpha demethylase; experiment: Inhibition of CYP51 in Candida albicans ATCC SC5314 assessed as obtusifoliol content at 0.03125 ug/ml by GS-MS analysis relative to total sterols (reference value: 0.6%); parameters: scale not given: the % may be the effect or the level left
[13] = target: T1, Lanosterol 14-alpha demethylase; experiment: Inhibition of CYP51 in Candida albicans ATCC SC5314 assessed as lanosterol content at 0.125 ug/ml by GS-MS analysis relative to total sterols; parameters: scale not given: the % may be the effect or the level left
[14] = target: T1, Lanosterol 14-alpha demethylase; experiment: Inhibition of CYP51 in Candida albicans ATCC SC5314 assessed as eburicol content at 8 ug/ml by GS-MS analysis relative to total sterols (reference value: 0.4%); parameters: scale not given: the % may be the effect or the level left; settings: at 8 µg/mL
[15] = system: Candida albicans; experiment: Antifungal activity against Candida albicans ATCC SC5314 by broth microdilution method; assay type: functional; in short: as §1
[16] = target: T1, Lanosterol 14-alpha demethylase; experiment: Inhibition of CYP51 in Candida albicans ATCC SC5314 assessed as 4,4-dimethyl zymosterol content at 8 ug/ml by GS-MS analysis relative to total sterols; parameters: scale not given: the % may be the effect or the level left
In short: (§2)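 C. albicans SC5314 cells exposed to drug at 0.03125–8 µg/mL alongside untreated and fluconazole-treated cells; sterols extracted and analysed by GC-MS with cholesterol as internal standard; each sterol expressed as percent of total sterols.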

[17] = target: T1, Lanosterol 14-alpha demethylase; experiment: Inhibition of CYP51 in Candida albicans ATCC SC5314 assessed as lanosterol content at 0.5 ug/ml by GS-MS analysis relative to total sterols; parameters: scale not given: the % may be the effect or the level left; settings: at 0.5 µg/mL
[18] = target: T1, Lanosterol 14-alpha demethylase; experiment: Inhibition of CYP51 in Candida albicans ATCC SC5314 assessed as ergosterol content at 0.125 ug/ml by GS-MS analysis relative to total sterols (reference value: 98.7%); parameters: scale not given: the % may be the effect or the level left
[19] = target: T1, Lanosterol 14-alpha demethylase; experiment: Inhibition of CYP51 in Candida albicans ATCC SC5314 assessed as decrease in ergosterol content by GS-MS analysis
[20] = target: T1, Lanosterol 14-alpha demethylase; experiment: Inhibition of CYP51 in Candida albicans ATCC SC5314 assessed as eburicol content at 2 ug/ml by GS-MS analysis relative to total sterols (reference value: 0.4%); parameters: scale not given: the % may be the effect or the level left; settings: at 2 µg/mL
[21] = system: Candida albicans; experiment: Antifungal activity against fluconazole-resistant Candida albicans strain 103 by broth microdilution method; assay type: functional
In short: (§3)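 Broth serial dilution in 96-well plates per NCCLS guidelines; compounds dissolved in DMSO and serially diluted into growth medium; MIC taken as lowest concentration inhibiting visible fungal growth. Fluconazole-resistant clinical C. albicans isolates 100 and 103; fluconazole and itraconazole as positive controls.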

[22] = target: T1, Lanosterol 14-alpha demethylase; experiment: Inhibition of CYP51 in Candida albicans ATCC SC5314 assessed as increase in eburicol content by GS-MS analysis
[23] = target: T1, Lanosterol 14-alpha demethylase; experiment: Inhibition of CYP51 in Candida albicans ATCC SC5314 assessed as ergosterol content at 0.5 ug/ml by GS-MS analysis relative to total sterols (reference value: 98.7%); parameters: scale not given: the % may be the effect or the level left; settings: at 0.5 µg/mL
[24] = target: T1, Lanosterol 14-alpha demethylase; experiment: Inhibition of CYP51 in Candida albicans ATCC SC5314 assessed as lanosterol content at 2 ug/ml by GS-MS analysis relative to total sterols; parameters: scale not given: the % may be the effect or the level left; settings: at 2 µg/mL
[25] = target: T1, Lanosterol 14-alpha demethylase; experiment: Inhibition of CYP51 in Candida albicans ATCC SC5314 assessed as increase in lanosterol content by GS-MS analysis
[26] = target: T1, Lanosterol 14-alpha demethylase; experiment: Inhibition of CYP51 in Candida albicans ATCC SC5314 assessed as 4,4-dimethyl zymosterol content at 2 ug/ml by GS-MS analysis relative to total sterols; parameters: scale not given: the % may be the effect or the level left; in short: as §2
[27] = target: T1, Lanosterol 14-alpha demethylase; experiment: Inhibition of CYP51 in Candida albicans ATCC SC5314 assessed as ergosterol content at 2 ug/ml by GS-MS analysis relative to total sterols (reference value: 98.7%); parameters: scale not given: the % may be the effect or the level left; settings: at 2 µg/mL
[28] = target: T1, Lanosterol 14-alpha demethylase; experiment: Inhibition of CYP51 in Candida albicans ATCC SC5314 assessed as lanosterol content at 8 ug/ml by GS-MS analysis relative to total sterols; parameters: scale not given: the % may be the effect or the level left; settings: at 8 µg/mL
[29] = target: T1, Lanosterol 14-alpha demethylase; experiment: Inhibition of CYP51 in Candida albicans ATCC SC5314 assessed as eburicol content at 0.125 ug/ml by GS-MS analysis relative to total sterols (reference value: 0.4%); parameters: scale not given: the % may be the effect or the level left
[30] = system: Cryptococcus neoformans; experiment: Antifungal activity against Cryptococcus neoformans cgmcc 2.3161 by broth microdilution method; assay type: functional; in short: as §1
[31] = system: Candida albicans; experiment: Antifungal activity against fluconazole-resistant Candida albicans strain 100 by broth microdilution method; assay type: functional; in short: as §3

How did the Activity [1] turn out when OC(Cn1cncn1)(Cn1cncn1)c1ccc(F)cc1F [FLUCONAZOLE] was run?
Its Activity is 13.3%.

And the Activity [2]?
The Activity was 1.7%.

What about the MIC [3] of the same compound?
Its MIC is 16 µg/mL (≈ 52.2 µM).

And the Activity [4]?
The Activity was 7.2%.

What about the Activity [5] of the same compound?
The Activity was 8.9%.

What about the Activity [6] of the same compound?
Its Activity is 95.6%.

What about the MIC [7] of the same compound?
Its MIC is 0.25 µg/mL (≈ 0.816 µM).

What about the Activity [8] of the same compound?
The Activity was 16.1%.

What about the MIC [9] of the same compound?
The MIC was 2 µg/mL (≈ 6.53 µM).

And the Activity [10]?
Its Activity is 0.8%.

What about the Activity [11] of the same compound?
The Activity was 6.9%.

What about the Activity [12] of the same compound?
The Activity was 3.6%.

And the Activity [13]?
Its Activity is 0.4%.

What about the Activity [14] of the same compound?
The Activity was 37.2%.

What about the MIC [15] of the same compound?
The MIC was 1 µg/mL (≈ 3.27 µM).

And the Activity [16]?
The Activity was 13%.

And the Activity [17]?
The Activity was 4.5%.

What about the Activity [18] of the same compound?
The Activity was 88.7%.

What about the “inhibition (INH)” value [19] of the same compound?
The value was “Dose-dependent effect”.

And the Activity [20]?
Its Activity is 27%.

And the MIC [21]?
The MIC was > 64 µg/mL.

What about the “inhibition (INH)” value [22] of the same compound?
The value was “Dose-dependent effect”.

What about the Activity [23] of the same compound?
Its Activity is 81.4%.

What about the Activity [24] of the same compound?
Its Activity is 23%.

What about the “inhibition (INH)” value [25] of the same compound?
The value was “Dose-dependent effect”.

And the Activity [26]?
The Activity was 15.7%.

What about the Activity [27] of the same compound?
Its Activity is 18.2%.

What about the Activity [28] of the same compound?
The Activity was 34.8%.

What about the Activity [29] of the same compound?
Its Activity is 2%.

What about the MIC [30] of the same compound?
The MIC was 4 µg/mL (≈ 13.1 µM).

And the MIC [31]?
Its MIC is > 64 µg/mL.
